Measurements from ChEMBL document CHEMBL4811254, “Beyond Basicity: Discovery of Nonbasic DENV-2 Protease Inhibitors with Potent Activity in Cell Culture” (J Med Chem, 2021).
Activity calls are given as the source filed them.

What was measured:
[1] = Selectivity index, ratio of CC50 for human HeLa cells to EC50 for inhibition of NS2B-NS3 protease in DENV2proHeLa system; assay type: toxicity; conditions: read-out: Ratio CC50/EC50
[2] = Passive membrane permeability of the compound in phosphate buffered saline assessed as concentration of the compound in acceptor plate at 200 uM incubated for 5 hrs by PAMPA assay based HPLC analysis; assay type: ADME
Summary of the method: (§1)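 Precoated trilayer PAMPA, 5 h incubation. Acceptor and donor concentrations measured after 5 h. Permeability and mass retention calculated by a literature method.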

[3] = Passive membrane permeability of the compound in phosphate buffered saline assessed as concentration of the compound in donor plate at 200 uM incubated for 5 hrs by PAMPA assay based HPLC analysis; assay type: ADME; summary of the method: as §1
dengue virus type 2 [4] = assay: (§2) Antiviral activity against DENV2 infected in human Huh7 cells assessed as reduction in virus titer in cell supernatant by measuring inhibition of plaque formation using VeroE6 cells preincubated with viral infected Huh7 cells for 48 hrs and measured following infection of VeroE6 cells with supernatants for 7 days by plaque assay based crystal violet staining analysis; assay type: functional, organism-based, Huh-7; conditions: for EC50: Huh-7; for EC90: Huh-7, 216 h, time 9 day
Summary of the method: (§3)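 Huh-7 cells seeded at 1 × 10⁴/well and incubated overnight. Infected with DENV-2 at MOI 1 for 2 h, then medium changed and compound added. […] Pooled supernatants titred by plaque assay on VeroE6 cells: 10⁻¹ to 10⁻⁶ dilutions, 1 h infection, 7 days, formaldehyde fix, crystal violet.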

Genome polyprotein [5] = molecular target: T1, Genome polyprotein (dengue virus type 2, UniProt P29990); assay: Competitive inhibition of DENV2 NS2B-NS3 protease expressed in Escherichia coli BL21 lambda(DE3) using FRET substrate preincubated with enzyme for 15 mins followed by substrate addition for 15 mins by Michaelis-Menten based analysis
Genome polyprotein [6] = molecular target: T1, Genome polyprotein; assay: Competitive inhibition of DENV2 NS2B-NS3 protease expressed in Escherichia coli BL21 lambda(DE3) using FRET substrate preincubated with enzyme for 15 mins followed by varying concentrations of substrate addition for 15 mins by Cheng-Prusoff plot analysis
[7] = molecular target: Prothrombin (Homo sapiens) (UniProt P00734); assay: Inhibition of thrombin in human plasma using Boc-Val-Pro-Arg-AMC as substrate at 25 uM preincubated with enzyme for 15 mins followed by substrate addition and measured for 15 mins by fluorimetric assay; assay type: cell-free; conditions: time 30.0 min
dengue virus type 2 [8] = assay: as §2, with “VeroE6 cells at 12.5 uM preincubated with” for “VeroE6 cells preincubated with”; assay type: functional; conditions: Huh-7, 216 h, time 9 day; summary of the method: as §3
[9] = Stability of the compound assessed as bovine pancreas trypsin-mediated parent compound depletion at 0.1 mg/ml incubated for 120 mins by HPLC analysis; assay type: ADME, Bos taurus; conditions: cattle; for metabolised at 2 h, 0.1 mg/ml: bovine pancreas trypsin, read-out: Drug degradation
Summary of the method: (§4)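 Compound incubated with α-chymotrypsin or bovine trypsin in buffer for 120 min at 37 °C; parent compound depletion monitored.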

[10] = Stability of the compound assessed as bovine pancreas alphachymotrypsin-mediated parent compound depletion by measuring parent compound remaining at 0.1 mg/ml incubated for 120 mins by HPLC analysis; assay type: ADME, Bos taurus; conditions: cattle, bovine pancreas alpha-chymotrypsin, read-out: Stabilty; summary of the method: as §4
Huh-7 [11] = assay: Cytotoxicity against human Huh-7 cells assessed as reduction in cell viability at 12.5 uM incubated for 48 hrs by CellTiter-Blue assay; assay type: cell-based; conditions: huh-7, 48 h
Summary of the method: (§5)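 Viability by CellTiter-Blue in HeLa or Huh-7 cells exposed to compound dilutions. Plates run in parallel with the reporter assay (HeLa) or the virus titer assay (Huh-7).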

[12] = molecular target: Genome polyprotein (dengue virus type 2) (UniProt P29990); assay: Competitive inhibition of DENV2 NS2B-NS3 protease expressed in Escherichia coli BL21 lambda(DE3) assessed as increase in Km without change in Vmax using FRET substrate preincubated with enzyme for 15 mins followed by substrate addition for 15 mins by Michaelis-Menten based analysis; conditions: time 30.0 min
[13] = molecular target: Genome polyprotein (dengue virus type 2) (UniProt P29990); assay: Inhibition of DENV2 NS2B-NS3 protease expressed in Escherichia coli BL21 lambda(DE3) using FRET substrate preincubated with enzyme for 15 mins in presence of detergent CHAPS followed by substrate addition for 15 mins by fluorescence based analysis; conditions: time 30.0 min
Genome polyprotein [14] = molecular target: T1, Genome polyprotein; assay: Inhibition of NS2B-NS3 protease in DENV2proHeLa system assessed as inhibition of luciferase signal incubated for 24 hrs by luciferase reporter gene assay; assay type: cell-based, HeLa
Summary of the method: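 HeLa cells stably carrying the reporter system, 2 × 10⁴ per well, given inhibitor at seeding and held 24 h at 37 °C. Cells lysed 15 min at room temperature. Luciferase read for 5 s after injecting coelenterazine (2.75 μM in PBS). Triplicate wells per concentration; percent inhibition taken against untreated cells. EC50/EC90 from 4-parameter dose-response fit, background from cell-free wells subtracted.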

[15] = molecular target: Genome polyprotein (dengue virus type 2) (UniProt P29990); assay: Inhibition of NS2B-NS3 protease in DENV2proHeLa system assessed as inhibition of luciferase signal at 12.5 uM incubated for 24 hrs by luciferase reporter gene assay; assay type: cell-based; conditions: HeLa
Summary of the method: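 Stable DENV2proHeLa cells seeded at 2 × 10⁴/well and dosed immediately, then incubated 24 h at 37 °C. Cells lysed 15 min at room temperature. Luciferase read with coelenterazine (2.75 μM in PBS) injection, luminescence 5 s. Triplicates; percent inhibition calculated relative to untreated control; background from cell-free wells.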

[16] = Passive membrane permeability of the compound in phosphate buffered saline assessed as mass retention of the compound at 200 uM incubated for 5 hrs by PAMPA assay based HPLC analysis; assay type: ADME; summary of the method: as §1
Trypsin (Homo sapiens) = Trypsin (Homo sapiens) (UniProt P07477+P07478+P35030); assay: Inhibition of trypsin (unknown origin) using Boc-Val-Pro-Arg-AMC as substrate at 50 uM preincubated with enzyme for 15 mins followed by substrate addition and measured for 15 mins by fluorimetric assay; assay type: protein assay; conditions: time 30.0 min
[17] = Cytotoxicity against human HeLa cells assessed as reduction in cell viability incubated for 24 hrs by CellTiter-Blue assay; assay type: cell-based; summary of the method: as §5
[18] = Passive membrane permeability of the compound in phosphate buffered saline at 200 uM incubated for 5 hrs by PAMPA assay based HPLC analysis; assay type: ADME; conditions: for Papp at 5 h, 200 µM: PAMPA, read-out: permeability; summary of the method: as §1
[19] = Metabolic stability in Sprague-Dawley rat liver microsomes at 100 uM incubated for 60 mins in presence of NADPH by HPLC analysis; assay type: ADME, Microsome; conditions: 1 h
Summary of the method: (§6)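 Rat liver microsomes; samples incubated 60 min at 37 °C, parent compound depletion monitored.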

[20] = molecular target: Genome polyprotein (West Nile virus) (UniProt P06935); assay: Inhibition of WNV NS2B-NS3 protease expressed in Escherichia coli BL21 lambda(DE3) using FRET substrate preincubated with enzyme for 15 mins in presence of detergent CHAPS followed by substrate addition for 15 mins by fluorescence based analysis; conditions: time 30.0 min
[21] = Stability of the compound assessed as bovine pancreas alphachymotrypsin-mediated parent compound depletion at 0.1 mg/ml incubated for 120 mins by HPLC analysis; assay type: ADME, Bos taurus; conditions: cattle, bovine pancreas alpha-chymotrypsin, read-out: Drug degradation; summary of the method: as §4
[22] = Half life in Sprague-Dawley rat liver microsomes at 100 uM incubated for 60 mins in presence of NADPH by HPLC analysis; assay type: ADME, Microsome; summary of the method: as §6
Huh-7 [23] = assay: Cytotoxicity against human Huh-7 cells assessed as reduction in cell viability at 10 uM incubated for 48 hrs by CellTiter-Blue assay; assay type: cell-based; conditions: huh-7, 48 h; summary of the method: as §5
dengue virus type 2 [24] = assay: as §2, with “VeroE6 cells at 10 uM preincubated with” for “VeroE6 cells preincubated with”; assay type: functional; conditions: Huh-7, 216 h, time 9 day

Genome polyprotein (West Nile virus), sequence (P06935 whole entry): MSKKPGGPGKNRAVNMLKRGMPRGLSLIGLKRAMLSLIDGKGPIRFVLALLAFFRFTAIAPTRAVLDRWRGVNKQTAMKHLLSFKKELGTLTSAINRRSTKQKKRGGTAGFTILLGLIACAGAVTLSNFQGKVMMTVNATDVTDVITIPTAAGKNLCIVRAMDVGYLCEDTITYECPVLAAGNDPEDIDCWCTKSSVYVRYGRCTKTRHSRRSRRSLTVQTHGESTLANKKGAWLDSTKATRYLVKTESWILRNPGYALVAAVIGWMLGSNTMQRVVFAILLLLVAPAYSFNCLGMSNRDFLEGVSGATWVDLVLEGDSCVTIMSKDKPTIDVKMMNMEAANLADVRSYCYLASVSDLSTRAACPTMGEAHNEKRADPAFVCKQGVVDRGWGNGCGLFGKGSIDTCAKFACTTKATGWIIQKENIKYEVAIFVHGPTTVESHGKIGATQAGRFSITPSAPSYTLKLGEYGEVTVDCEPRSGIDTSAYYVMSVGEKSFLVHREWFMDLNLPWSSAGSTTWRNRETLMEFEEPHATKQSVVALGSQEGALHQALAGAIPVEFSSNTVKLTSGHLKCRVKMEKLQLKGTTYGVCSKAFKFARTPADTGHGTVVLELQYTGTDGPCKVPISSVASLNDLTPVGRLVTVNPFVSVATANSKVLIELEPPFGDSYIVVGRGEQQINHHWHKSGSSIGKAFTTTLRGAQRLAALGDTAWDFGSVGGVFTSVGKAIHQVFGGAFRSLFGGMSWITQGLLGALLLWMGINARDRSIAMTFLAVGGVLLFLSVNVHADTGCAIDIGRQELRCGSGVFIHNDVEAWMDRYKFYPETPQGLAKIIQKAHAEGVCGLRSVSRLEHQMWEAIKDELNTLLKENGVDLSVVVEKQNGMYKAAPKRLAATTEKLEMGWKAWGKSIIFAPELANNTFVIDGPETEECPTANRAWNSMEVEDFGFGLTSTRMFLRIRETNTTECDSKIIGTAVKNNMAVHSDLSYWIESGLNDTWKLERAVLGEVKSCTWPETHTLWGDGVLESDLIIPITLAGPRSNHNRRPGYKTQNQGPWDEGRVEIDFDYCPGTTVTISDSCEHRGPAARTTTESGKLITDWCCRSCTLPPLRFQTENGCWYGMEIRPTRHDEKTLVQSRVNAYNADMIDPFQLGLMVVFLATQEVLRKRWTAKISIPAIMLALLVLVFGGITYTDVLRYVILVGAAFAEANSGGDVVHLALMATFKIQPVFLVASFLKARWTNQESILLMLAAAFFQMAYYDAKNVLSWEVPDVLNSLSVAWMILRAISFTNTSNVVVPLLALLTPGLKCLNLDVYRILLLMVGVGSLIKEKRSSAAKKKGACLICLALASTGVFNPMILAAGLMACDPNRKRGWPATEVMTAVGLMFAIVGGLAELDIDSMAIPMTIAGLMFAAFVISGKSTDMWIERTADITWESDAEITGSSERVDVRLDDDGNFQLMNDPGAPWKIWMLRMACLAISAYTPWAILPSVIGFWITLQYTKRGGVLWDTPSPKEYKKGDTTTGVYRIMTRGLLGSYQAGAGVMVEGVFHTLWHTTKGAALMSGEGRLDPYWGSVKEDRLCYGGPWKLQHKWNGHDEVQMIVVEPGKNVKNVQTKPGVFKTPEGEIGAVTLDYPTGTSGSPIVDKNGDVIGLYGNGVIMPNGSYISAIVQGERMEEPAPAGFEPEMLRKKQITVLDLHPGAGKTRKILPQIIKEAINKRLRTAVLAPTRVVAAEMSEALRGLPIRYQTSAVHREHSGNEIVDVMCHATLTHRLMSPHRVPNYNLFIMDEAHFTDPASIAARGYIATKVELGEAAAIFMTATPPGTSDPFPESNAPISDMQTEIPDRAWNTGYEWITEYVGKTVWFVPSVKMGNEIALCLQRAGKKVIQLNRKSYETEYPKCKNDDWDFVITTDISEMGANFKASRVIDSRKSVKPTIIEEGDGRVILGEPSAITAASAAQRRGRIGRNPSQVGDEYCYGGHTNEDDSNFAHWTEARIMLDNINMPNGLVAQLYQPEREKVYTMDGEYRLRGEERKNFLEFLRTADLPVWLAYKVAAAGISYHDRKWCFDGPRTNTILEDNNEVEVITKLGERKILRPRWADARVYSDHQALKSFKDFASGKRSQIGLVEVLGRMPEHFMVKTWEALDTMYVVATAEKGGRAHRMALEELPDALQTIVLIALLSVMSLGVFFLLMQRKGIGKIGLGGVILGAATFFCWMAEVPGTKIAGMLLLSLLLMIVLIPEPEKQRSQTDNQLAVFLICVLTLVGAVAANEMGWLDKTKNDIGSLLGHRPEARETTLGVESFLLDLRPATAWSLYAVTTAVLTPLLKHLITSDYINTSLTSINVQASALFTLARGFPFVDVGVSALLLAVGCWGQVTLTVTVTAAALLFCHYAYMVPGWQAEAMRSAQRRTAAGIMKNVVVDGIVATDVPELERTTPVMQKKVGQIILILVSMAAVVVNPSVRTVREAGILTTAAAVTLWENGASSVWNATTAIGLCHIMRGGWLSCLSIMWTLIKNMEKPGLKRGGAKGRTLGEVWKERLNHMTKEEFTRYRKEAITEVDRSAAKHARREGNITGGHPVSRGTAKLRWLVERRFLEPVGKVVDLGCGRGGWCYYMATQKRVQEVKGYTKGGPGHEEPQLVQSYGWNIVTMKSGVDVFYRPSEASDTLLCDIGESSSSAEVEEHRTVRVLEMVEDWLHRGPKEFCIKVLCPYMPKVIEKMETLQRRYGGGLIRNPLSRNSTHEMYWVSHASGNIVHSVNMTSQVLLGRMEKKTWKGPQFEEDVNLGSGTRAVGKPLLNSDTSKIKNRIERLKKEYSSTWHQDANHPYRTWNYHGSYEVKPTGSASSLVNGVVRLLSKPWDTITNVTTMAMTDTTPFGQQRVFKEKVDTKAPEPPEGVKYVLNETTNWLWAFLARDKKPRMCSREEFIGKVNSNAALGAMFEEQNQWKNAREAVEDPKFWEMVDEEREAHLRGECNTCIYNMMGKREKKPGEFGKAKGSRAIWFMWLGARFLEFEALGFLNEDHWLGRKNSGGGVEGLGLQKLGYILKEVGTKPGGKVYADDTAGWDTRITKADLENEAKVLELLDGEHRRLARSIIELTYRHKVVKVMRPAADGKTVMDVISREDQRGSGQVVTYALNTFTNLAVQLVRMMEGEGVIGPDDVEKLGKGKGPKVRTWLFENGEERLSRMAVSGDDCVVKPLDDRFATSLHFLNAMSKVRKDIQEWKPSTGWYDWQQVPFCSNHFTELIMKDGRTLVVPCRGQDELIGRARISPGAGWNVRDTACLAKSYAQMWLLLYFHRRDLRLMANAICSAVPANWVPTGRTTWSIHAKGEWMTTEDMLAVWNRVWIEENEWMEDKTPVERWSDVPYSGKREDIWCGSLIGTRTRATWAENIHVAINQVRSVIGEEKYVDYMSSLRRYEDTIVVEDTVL

| SMILES | Activity [2] [µM] | Activity [3] [µM] | EC50 (dengue virus type 2 [4]) [µM] | EC90 (dengue virus type 2 [4]) [µM] | Ki (Genome polyprotein [5]) [µM] | Ki (Genome polyprotein [6]) [µM] | inhibition [7] | inhibition at 12.5 µM (dengue virus type 2 [8]) [%] | metabolised at 2 h, 0.1 mg/ml [9] [%] | remaining at 2 h, 0.1 mg/ml [10] [%] | Activity (Huh-7 [11]) [%] | inhibition [12] | inhibition [13] | EC50 (Genome polyprotein [14]) [µM] | inhibition [15] [%] | Activity [16] [%] | inhibition (Trypsin (Homo sapiens)) | CC50 at 24 h [17] [µM] | Papp at 5 h, 200 µM [18] [×10⁻⁶ cm/s] | Stabilty [19] | also measured |
| --- | --- | --- | --- | --- | --- | --- | --- | --- | --- | --- | --- | --- | --- | --- | --- | --- | --- | --- | --- | --- | --- |
| NC(=O)c1cccc(NC(=O)[C@@H](NC(=O)c2ccc(Oc3ccccc3)cc2)c2ccc(OCc3ccccc3)cc2)c1 | 9.5 | 164 | 0.66 | 7 | 5.2 | 6.1 | inactive | 100 | 25 | 70 | < 20 | Active | Active | 0.73 | 83 | 15 | inactive | > 100 | 2.2 | – | selectivity ratio [1]: > 140 |
| NC(=O)c1cccc(NC(=O)[C@@H](NC(=O)c2ccc(-c3ccc(Cl)cc3)cc2)c2ccc(OCc3ccccc3)cc2)c1 | 3.7 | 187 | 1.6 | 4.7 | 4.1 | 6.9 | inactive | 100 | 25 | 70 | < 20 | Active | Active | 1.2 | 78 | 5.5 | inactive | > 25 | 0.7 | Stable | inhibition [20]: Active |
| NC(=O)c1cccc(NC(=O)[C@@H](NC(=O)c2ccc(N3CCOCC3)cc2)c2ccc(OCc3ccccc3)cc2)c1 | 8.1 | 181 | 0.85 | 15 | – | – | inactive | 96 | – | – | < 20 | – | Active | 2.2 | 79 | 7.1 | inactive | > 100 | 1.7 | – | metabolised at 2 h, 0.1 mg/ml [21]: 40%; Stabilty ([9]; isolated protein, 2 h): Unstable; half-life at 100 µM [22]: 27 min |
| CCCCCC(=O)N[C@H](C(=O)NCc1ccc(C(N)=O)cc1)c1ccc(OCc2ccccc2)cc1 | – | – | – | – | – | – | inactive | – | – | – | – | – | – | 6.3 | 66 | – | inactive | > 100 | – | – | Activity (Huh-7 [23]): < 20%; inhibition at 10 µM (dengue virus type 2 [24]): 34%; permeability ([18]; pampa, 5 h, 200 µM): Impermeable |
| CCCCCC(=O)N[C@H](C(=O)NCc1ccc(NC(=N)N)cc1)c1ccc(OCc2ccccc2)cc1 | – | – | – | – | – | – | – | – | 25 | – | – | – | Active | – | – | – | – | – | – | – | metabolised at 2 h, 0.1 mg/ml [21]: 40%; half-life at 100 µM [22]: 55 min |
| NC(=O)c1cccc(NC(=O)[C@@H](NC(=O)c2ccc(Oc3ccc(C(F)(F)F)cc3)cc2)c2ccc(OCc3ccccc3)cc2)c1 | 6.9 | 188 | 0.24 | 4.8 | – | 6.3 | inactive | 100 | 25 | 70 | < 20 | – | Active | 1.2 | 76 | 3.7 | inactive | > 100 | 1.4 | Stable | – |
